From ChEMBL document CHEMBL1147090, “Effect of antibiotics on Staphylococcus aureus producing Panton-Valentine leukocidin” (2007) come the findings set out here.

Test [1] has as its system Staphylococcus aureus. In words: Antibacterial activity against community acquired methicillin-resistant Staphylococcus aureus HT20020488 in CCY medium. It is filed as functional. Summed up: (§1)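 MIC by CLSI-standard broth microdilution, run both in Mueller-Hinton broth and in casein hydrolysate-yeast extract (CCY) medium. Inoculum 5 × 10^5 CFU/ml.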
In test [2] the test system is Staphylococcus aureus. Kind of test: Antibacterial activity against community acquired methicillin-resistant Staphylococcus aureus HT20041010 in Mueller-Hinton medium. It is filed as functional. The method, boiled down:
as §1

In test [3] the test system is Staphylococcus aureus. In words: Antibacterial activity against community acquired methicillin-resistant Staphylococcus aureus HT20030203 in Mueller-Hinton medium. It is filed as functional. Summed up: as §1
In test [4] the test system is Staphylococcus aureus. Kind of test: Antibacterial activity against community acquired methicillin-resistant Staphylococcus aureus HT20020488 in Mueller-Hinton medium. The class given is functional. The method, boiled down: as §1
For test [5], the system named is Staphylococcus aureus. In words: Antibacterial activity against Staphylococcus aureus LUG855 in Mueller-Hinton medium. It is filed as functional. Summed up: as §1
Test [6] has as its system Staphylococcus aureus. In words: Antibacterial activity against community acquired methicillin-resistant Staphylococcus aureus HT20041010 in CCY media. The class given is functional. Summed up:
as §1

The test system of test [7] is Staphylococcus aureus. In words: Antibacterial activity against community acquired methicillin-resistant Staphylococcus aureus HT20030203 in CCY media. The class given is functional. Summed up: as §1
In test [8] the test system is Staphylococcus aureus. In words: Antibacterial activity against Staphylococcus aureus LUG855 in CCY media. The class given is functional. The method, boiled down: as §1
In test [9] the test system is Staphylococcus aureus. In words: Antibacterial activity against community acquired methicillin-resistant Staphylococcus aureus HT20040332 in Mueller-Hinton medium. The class given is functional. The method, boiled down:
as §1

The subject of test [10] is Staphylococcus aureus. In words: Decrease in Panton-Valentine leukocidin level in community acquired methicillin-resistant Staphylococcus aureus HT20030203 in CYY medium. The class given is functional, organism-based. The method, boiled down:
(§2)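 Viable counts by plating diluted broth. Supernatant PVL measured by sandwich ELISA. μg PVL per log10 CFU is expressed as a percentage of the drug-free control. Means ± SD of five (LUG855) or three (clinical isolates) experiments. One-way ANOVA with Dunnett's test.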

Test [11] concerns Staphylococcus aureus. Kind of test: Antibacterial activity against community acquired methicillin-resistant Staphylococcus aureus HT20010734 in CCY medium. It is filed as functional. The method, boiled down:
as §1

The test system of test [12] is Staphylococcus aureus. In words: Decrease in Panton-Valentine leukocidin level in community acquired methicillin-resistant Staphylococcus aureus HT20041010 in CYY medium. It is filed as functional, organism-based. The method, boiled down: as §2
In test [13] the test system is Staphylococcus aureus. In words: Antibacterial activity against community acquired methicillin-resistant Staphylococcus aureus HT20010734 in Mueller-Hinton medium. The class given is functional. Summed up:
as §1

For test [14], the system named is Staphylococcus aureus. Kind of test: Decrease in Panton-Valentine leukocidin level in community acquired methicillin-resistant Staphylococcus aureus HT20020488 in CYY medium. The class given is functional, organism-based. The method, boiled down:
as §2

Test [15] deals with Staphylococcus aureus. Kind of test: Decrease in Panton-Valentine leukocidin level in community acquired methicillin-resistant Staphylococcus aureus HT20040332 in CYY medium. It is filed as functional, organism-based. The method, boiled down: as §2
The test system of test [16] is Staphylococcus aureus. Kind of test: Decrease in Panton-Valentine leukocidin level in community acquired methicillin-resistant Staphylococcus aureus HT20010734 in CYY medium. The class given is functional, organism-based. The method, boiled down:
as §2

In test [17] the test system is Staphylococcus aureus. Kind of test: Antibacterial activity against community acquired methicillin-resistant Staphylococcus aureus HT20040332 in CCY media. The class given is functional. Summed up:
as §1

Test [18] deals with Staphylococcus aureus. In words: Decrease in Panton-Valentine leukocidin level in Staphylococcus aureus LUG855 in CCY medium. It is filed as functional, organism-based. The method, boiled down:
as §2

Test [19] deals with Staphylococcus aureus. Kind of test: Increase in Panton-Valentine leukocidin level in community acquired methicillin-resistant Staphylococcus aureus HT20040332 in CYY medium. The class given is functional, organism-based. The method, boiled down:
as §2

Test [20] deals with Staphylococcus aureus. In words: Increase in Panton-Valentine leukocidin level in community acquired methicillin-resistant Staphylococcus aureus HT20041010 in CYY medium. It is filed as functional, organism-based. Summed up: as §2
Test [21] relates to Staphylococcus aureus. In words: Increase in Panton-Valentine leukocidin level in community acquired methicillin-resistant Staphylococcus aureus HT20030203 in CYY medium. The class given is functional, organism-based. The method, boiled down:
as §2

Test [22] has as its system Staphylococcus aureus. Kind of test: Increase in Panton-Valentine leukocidin level in community acquired methicillin-resistant Staphylococcus aureus HT20010734 in CYY medium. It is filed as functional, organism-based. The method, boiled down:
as §2

Test [23] has as its system Staphylococcus aureus. In words: Increase in Panton-Valentine leukocidin level in Staphylococcus aureus LUG855 in CCY medium. The class given is functional, organism-based. The method, boiled down: as §2

The structures appear in SMILES notation. Converted amounts (≈) assume the structure as drawn. The source made the active and inactive calls. A value given as a limit tells only on which side of the number the result lay.

For `CC(=O)O[C@H]1C[C@@]2(C)[C@@H](C[C@@H](O)[C@H]3[C@@]4(C)CC[C@@H](O)[C@@H](C)[C@@H]4CC[C@@]32C)/C1=C(\CCC=C(C)C)C(=O)O` [FUSIDIC ACID], the MIC (commonly the smallest concentration in the dilution series that meets the test's criterion for growth inhibition) in test [1] is 4 µg/mL (≈ 7.74 µM); in test [2] it was over 128 µg/mL; in test [3], 0.12 µg/mL (≈ 0.232 µM); in test [4], 4 µg/mL (≈ 7.74 µM); in [5] it was under 0.03 µg/mL; in [6], 128 µg/mL (≈ 248 µM). Further, the values for the MIC in test [7] and in test [8] were 0.06 µg/mL (≈ 0.116 µM) and under 0.03 µg/mL, respectively.

On to `CCC[C@@H]1C[C@@H](C(=O)N[C@@H]([C@H]2O[C@H](SC)[C@H](O)[C@@H](O)[C@H]2O)[C@H](C)Cl)N(C)C1` [CLINDAMYCIN], for which the MIC was over 128 µg/mL in test [9]; over 128 µg/mL in test [1]; 0.25 µg/mL (≈ 0.588 µM) in [11]; over 128 µg/mL in test [2]; 0.12 µg/mL (≈ 0.282 µM) in test [13]; 0.12 µg/mL (≈ 0.282 µM) in test [3]. The MIC was over 128 µg/mL in test [4]; 0.06 µg/mL (≈ 0.141 µM) in test [5]; over 128 µg/mL in test [6]; over 128 µg/mL in test [17]; 0.25 µg/mL (≈ 0.588 µM) in test [7]; 0.12 µg/mL (≈ 0.282 µM) in [8]. Besides, the Activity result in [10], in [12], in test [14], in test [15], in [16] and in [18] was “Dose-dependent effect” each time.

Consider `CC(=O)NC[C@H]1CN(c2ccc(N3CCOCC3)c(F)c2)C(=O)O1` [LINEZOLID], for which the MIC in test [9] turned out to be 1 µg/mL (≈ 2.96 µM); in test [2], 1 µg/mL (≈ 2.96 µM); in test [13] it was 0.5 µg/mL (≈ 1.48 µM); in test [3], 1 µg/mL (≈ 2.96 µM); in [4] it was 0.5 µg/mL (≈ 1.48 µM); in [5], 1 µg/mL (≈ 2.96 µM). In addition, the Activity entry in test [10], in test [12], in [14], in test [15], in test [16] and in [18] was “Dose-dependent effect” in each case.

With `Cc1onc(-c2ccccc2)c1C(=O)N[C@@H]1C(=O)N2[C@@H]1SC(C)(C)[C@@H]2C(=O)O` [OXACILLIN], the outcome in [19], in test [20], in test [21], in [22] and in test [23] was Active. Besides, the MIC in [9] is 16 µg/mL (≈ 39.9 µM); in [1], 8 µg/mL (≈ 19.9 µM); in [11], 16 µg/mL (≈ 39.9 µM); in test [2] it was 32 µg/mL (≈ 79.7 µM); in test [13], 32 µg/mL (≈ 79.7 µM); in [3], 32 µg/mL (≈ 79.7 µM). For the same molecule, the MIC in [4] stood at 8 µg/mL (≈ 19.9 µM); in test [5] it was 0.12 µg/mL (≈ 0.299 µM); in test [6] it was 16 µg/mL (≈ 39.9 µM); in test [17], 8 µg/mL (≈ 19.9 µM); in [7] it was 16 µg/mL (≈ 39.9 µM); in test [8], 0.06 µg/mL (≈ 0.149 µM).
